The term IC50 denotes the point on the concentration scale where inhibition reaches its midpoint.

Test [1] concerns JeKo-1. As to the kind of experiment: Antiproliferative activity against human JeKo-1 cells assessed as inhibition of cell growth incubated for 48 hrs by CCK8 assay. Format: functional, cell-based. As to conditions: JeKo-1, 48 h. An outline of the steps: (§1)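 CCK-8 growth-inhibition assay in the malignant haematological lines MOLM-13, NB4 and Jeko-1 and in normal PBMC. Cells were treated across a range of doses and IC50 taken as the half-maximal growth-inhibitory concentration. Data are mean ± SD of triplicate samples, and experiments were repeated at least three times.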
A general note: Tetrazolium dyes change colour on reduction, which living cells bring about.

The test system of test [2] is MOLM-13. As to the kind of experiment: Antiproliferative activity against human MOLM-13 cells assessed as inhibition of cell growth incubated for 48 hrs by CCK8 assay. It counts as functional, cell-based. The conditions noted are these: MOLM-13, 48 h. An outline of the steps: as §1
For test [3], the system named is NB-4. As to the kind of experiment: Antiproliferative activity against human NB4 cells assessed as inhibition of cell growth incubated for 48 hrs by CCK8 assay. Format: functional, cell-based. As to conditions: NB-4, 48 h. Summed up:
as §1

The next test deals with A549. The test is described as follows: Antiproliferative activity against human A549 cells assessed as cell growth inhibition at 10 uM incubated for 48 hrs by CCK8 assay relative to control. It counts as functional. The conditions noted are these: read-out: GI. Summed up: (§2)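 Single-concentration screen of six cancer cell lines. Cells were exposed to 10 μM compound and growth was measured by CCK-8 assay. Results are reported as inhibition rate at 10 μM.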

For the next test, the system named is U-251. As to the kind of experiment: Antiproliferative activity against human U-251 cells assessed as cell growth inhibition at 10 uM incubated for 48 hrs by CCK8 assay relative to control. It counts as functional. As to conditions: read-out: GI. An outline of the steps:
as §2

Test [4] has as its system MOLM-13. As to the kind of experiment: Antiproliferative activity against human MOLM-13 cells assessed as cell growth inhibition at 10 uM incubated for 48 hrs by CCK8 assay relative to control. It counts as functional. The conditions noted are these: read-out: GI. Summed up: as §2
The test system of test [5] is HeLa. The test is described as follows: Antiproliferative activity against human HeLa cells assessed as cell growth inhibition at 10 uM incubated for 48 hrs by CCK8 assay relative to control. It counts as functional. As to conditions: read-out: GI. An outline of the steps:
as §2

The test system of test [6] is NB-4. As to the kind of experiment: Antiproliferative activity against human NB4 cells assessed as cell growth inhibition at 10 uM incubated for 48 hrs by CCK8 assay relative to control. It counts as functional. The conditions noted are these: read-out: GI. Summed up:
as §2

Test [7] concerns JeKo-1. The test is described as follows: Antiproliferative activity against human JeKo-1 cells assessed as cell growth inhibition at 10 uM incubated for 48 hrs by CCK8 assay relative to control. It counts as functional. The conditions noted are these: read-out: GI. An outline of the steps: as §2
Test [8] can be described thus: Antiproliferative activity against Renal 1983 cells (unknown origin) assessed as inhibition of cell proliferation. It counts as functional, cell-based. The conditions noted are these: Renal 1983 cell.
Test [9] concerns MOLM-13. The test is described as follows: Cell cycle arrest in human MOLM-13 cells assessed as accumulation of S phase cells at 10 uM incubated for 24 hrs by RNase A/PI staining based flow cytometry analysis (reference value: 50.12%). Format: functional.
For test [10], the system named is MOLM-13. As to the kind of experiment: Cell cycle arrest in human MOLM-13 cells assessed as accumulation of G0/G1 phase cells at 10 uM incubated for 24 hrs by RNase A/PI staining based flow cytometry analysis (reference value: 38.14%). It counts as functional. (Flow cytometry measures light scatter and fluorescence of single cells or particles in a stream.)
Test [11] deals with MOLM-13. The test is described as follows: Induction of apoptosis in human MOLM-13 cells assessed as necrotic cells at 10 uM incubated for 48 hrs by Annexin V-FITC/PI staining based flow cytometric analysis (reference value: 0.48%). It counts as functional.
A further test has as its system MCF7. As to the kind of experiment: Antiproliferative activity against human MCF7 cells assessed as inhibition of cell proliferation. It counts as functional, cell-based.
Test [12] has as its system MOLM-13. The test is described as follows: Induction of apoptosis in human MOLM-13 cells assessed as viable cells at 10 uM incubated for 48 hrs by Annexin V-FITC/PI staining based flow cytometric analysis (reference value: 92.24%). It counts as functional. As to conditions: read-out: Activity.
Test [13] has as its system HeLa. The test is described as follows: Antiproliferative activity against human HeLa cells assessed as inhibition of cell proliferation. Format: functional, cell-based.
Test [14] relates to MOLM-13. The test is described as follows: Induction of apoptosis in human MOLM-13 cells assessed as late apoptotic cells at 10 uM incubated for 48 hrs by Annexin V-FITC/PI staining based flow cytometric analysis (reference value: 3.17%). It counts as functional.
The test system of test [15] is MOLM-13. As to the kind of experiment: Cell cycle arrest in human MOLM-13 cells assessed as accumulation of G2/M phase cells at 10 uM incubated for 24 hrs by RNase A/PI staining based flow cytometry analysis (reference value: 11.74%). Format: functional.
The subject of test [16] is MOLM-13. The test is described as follows: Induction of apoptosis in human MOLM-13 cells assessed as early apoptotic cells at 10 uM incubated for 48 hrs by Annexin V-FITC/PI staining based flow cytometric analysis (reference value: 4.10%). It counts as functional.

The structures appear in SMILES notation.

On to `COc1ccc2c(c1OC)C(=O)O[C@@H]2[C@H]1c2c(c(CC3CN(C)C3)c3c(c2OC)OCO3)CCN1C`, for which the IC50 in the test with JeKo-1 [1], in the test on MOLM-13 [2] and in the test on NB-4 [3] was more than 20 µM each time.
With `COc1ccc2c(c1OC)C(=O)O[C@@H]2[C@H]1c2c(c(CC3CN(C(=O)OCc4ccccc4)C3)c3c(c2OC)OCO3)CCN1C`, the IC50 in the test on JeKo-1 [1] is 5.11 µM; with MOLM-13 [2] it was 4.37 µM; in the test with NB-4 [3], 10.7 µM.
Take `COc1ccc2c(c1OC)C(=O)O[C@@H]2[C@H]1c2c(c(CC3CCCO3)c3c(c2OC)OCO3)CCN1C(=O)OC(C)(C)C` (stereo partly drawn): the inhibition of growth at 10 µM with A549 was less than 5%; in the test with U-251 it was 29.8%; in the test with MOLM-13 [4], 44.9%; in the test on HeLa [5], 24.7%; in the test on NB-4 [6], 7.48%; in the test with JeKo-1 [7], 15.6%.
Take `COc1ccc2c(c1OC)C(=O)O[C@@H]2[C@H]1c2c(c(CCCCCC#N)c3c(c2OC)OCO3)CCN1C(=O)OC(C)(C)C`: the inhibition of growth at 10 µM in the test with A549 is less than 5%; in the test on U-251, 19.1%; with MOLM-13 [4] it was 46.3%; in the test with HeLa [5], 16.1%; with NB-4 [6], 14.1%; with JeKo-1 [7], 19.9%.
Take `COc1ccc2c(c1OC)C(=O)O[C@@H]2[C@H]1c2c(c(C34C[C@H]5C[C@H](C3)C[C@@H](C4)C5)c3c(c2OC)OCO3)CCN1C(=O)OC(C)(C)C`: the inhibition of growth at 10 µM was less than 5% in the test on A549; less than 5% in the test with U-251; 17.6% in the test with MOLM-13 [4]; less than 5% in the test on HeLa [5]; less than 5% with NB-4 [6]; less than 5% with JeKo-1 [7].
On to `COc1ccc2c(c1OC)C(=O)O[C@@H]2[C@H]1c2c(cc3c(c2OC)OCO3)CCN1C` [NOSCAPINE], for which the IC50 with JeKo-1 [1] was more than 20 µM; in test [8] it was 39 µM; in the test with MCF7, 42 µM; with MOLM-13 [2], more than 20 µM; with NB-4 [3], more than 20 µM; in the test with HeLa [13] it was 25 µM. Besides, the inhibition of growth at 10 µM is less than 5% in the test on A549; less than 5% in the test with U-251; 19% in the test on MOLM-13 [4]; less than 5% with HeLa [5]; 26.7% with NB-4 [6]; less than 5% in the test with JeKo-1 [7]. Moreover, the Activity in the test on MOLM-13 [9] is given as 60.54%; with MOLM-13 [10], 25.66%; with MOLM-13 [11] it was 1.71%; with MOLM-13 [14], 8.44%; in the test on MOLM-13 [15], 13.8%; in the test on MOLM-13 [16] it was 6.9%. Also, the viability at 10 µM with MOLM-13 [12] turned out to be 83%.

These data come from ChEMBL document CHEMBL5357072, “Structural Modification of Noscapine via Photoredox/Nickel Dual Catalysis for the Discovery of S-Phase Arresting Agents” (ACS Med Chem Lett, 2024).
